Our source for the IC50, Activity and Kb values is ChEMBL document CHEMBL2010798, “Selenium-containing naphthalimides as anticancer agents: design, synthesis and bioactivity” (Bioorg Med Chem, 2012).

The source made the active and inactive calls. The calls are words filed in the database; no cut-off is given here.

For one test, the system named is HeLa. In words: Cytotoxicity against human HeLa cells by MTT assay. It is filed as functional, cell-based. (In general: Tetrazolium dyes change colour on reduction, which living cells bring about.)
The next test concerns HCT-116. In words: Cytotoxicity against human HCT116 cells by MTT assay. It is filed as functional, cell-based.
In another test the test system is K562. In words: Cytotoxicity against human K562 cells by MTT assay. Type of test: functional, cell-based.
A further test relates to A549. Briefly: Cytotoxicity against human A549 cells by MTT assay. Type of test: functional, cell-based.
The next test has as its system MCF7. In words: Cytotoxicity against human MCF7 cells by MTT assay. It is filed as functional, cell-based.
Test [1] relates to Nucleic Acid. In words: Binding affinity to calf thymus DNA assessed as hyperchromic effect at 10 uM by UV-Vis spectrophotometric analysis. It is filed as nucleic-acid assay. The conditions noted are these: Bos taurus, in the assay text read “hypochromic” for “hyperchromic”. The method, boiled down:
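Its concentration was set by absorption at 260 nm (6600 M⁻¹ cm⁻¹), and it was stored at 4 °C and used within 4 days. UV–vis absorption spectra of compound (10) were recorded in 20 mM Tris–HCl, pH 7.5, 25 °C, with ct-DNA increasing from 0 to 160.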

The subject of test [2] is Nucleic Acid. In words: Binding affinity to calf thymus DNA by fluorescence quenching technique. Type of test: nucleic-acid assay. The conditions noted are these: Bos taurus. The gist of the method:
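Calf thymus DNA was prepared as in line 1. Compound was held at 10 while ct-DNA was titrated at 0, 10, 20, 40, 60, 80, 100, 120, 140 and 160 in 20 mM Tris–HCl, pH 7.5. Solutions were equilibrated for 1 day at 25 °C in the dark, and fluorescence emission was recorded. Kb was fitted to a single-site quenching equation.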

By IC50 is commonly meant the point on the concentration scale where inhibition reaches its midpoint. A high value points to weaker potency. Take `CCCCCCCCN1C(=O)c2cccc3c(NCC[Se]c4ccccc4)ccc(c23)C1=O`: the IC50 in the test on HeLa came to 16.7 µM; in the test on HCT-116, 18.1 µM; with K562, 18.7 µM; in the test on A549, 20.6 µM; in the test with MCF7, 11.6 µM.
On the same counts, the results for `CCCCN1C(=O)c2cccc3c(NCC[Se]c4ccccc4)ccc(c23)C1=O` are more than 25 µM, more than 25 µM, more than 25 µM, more than 25 µM and more than 25 µM.
The matching figures for `CN(C)CCN1C(=O)c2cccc3c(N4CC[Se]CC4)ccc(c23)C1=O`: 5.6 µM, 5.4 µM, 5.3 µM, 8.7 µM and 5.3 µM.
On the same counts, the results for `Cc1ccc([Se]CCNc2ccc3c4c(cccc24)C(=O)N(CCN(C)C)C3=O)cc1` are more than 25 µM, 20 µM, 21.3 µM, 21 µM and 19.3 µM.
Turning to `CN(C)CCN1C(=O)c2cccc3c(NCCSc4ccccc4)ccc(c23)C1=O`, the IC50 in the test with HeLa was found to be 15.1 µM; in the test on HCT-116 it was 16.4 µM; with K562, 11.2 µM; with A549, 18 µM; in the test on MCF7, 19.1 µM. In the test with Nucleic Acid [1], the result was Active. Besides, in the test on Nucleic Acid [2], the Kb turned out to be 8.26 ×10⁴ /M.
Regarding `COc1ccc([Se]CCNc2ccc3c4c(cccc24)C(=O)N(CCN(C)C)C3=O)cc1`, the IC50 with HeLa came out at 17.9 µM; with HCT-116, 17.6 µM; in the test with K562, 16.6 µM; in the test with A549 it was 22.3 µM; in the test on MCF7, 18.3 µM.
As to `CCN(CC)CCN1C(=O)c2cccc3c(NCC[Se]c4ccccc4)ccc(c23)C1=O`, the IC50 was 15.5 µM in the test with HeLa; 14.6 µM in the test with HCT-116; 8.9 µM with K562; 10.7 µM in the test with A549; 11.9 µM in the test with MCF7.
`CN(C)CCN1C(=O)c2cccc3c(NCC[Se]c4ccccc4)ccc(c23)C1=O`: the IC50 in the test with HeLa turned out to be 16.8 µM; with HCT-116, 19.5 µM; with K562, 11.7 µM; in the test on A549 it was 17.4 µM; in the test on MCF7, 18.2 µM. In the test with Nucleic Acid [1], the outcome was Active. In the test with Nucleic Acid [2], this compound registered a Kb of 2.43 ×10⁴ /M.
As to `CN(C)CCN1C(=O)c2cccc3c(NCC[Se]c4ccc(OC(F)(F)F)cc4)ccc(c23)C1=O`, the IC50 in the test on HeLa is more than 25 µM; in the test on HCT-116 it was 9.9 µM; in the test on K562, 9.4 µM; in the test on A549, 14.4 µM; with MCF7, 16.4 µM.
The compound `CN(C)CCN1C(=O)c2cccc3cc(N)cc(c23)C1=O` [AMONAFIDE] registered an IC50 in the test with K562 of more than 50 µM.
